In brackets after ≈: the same amount, converted by molar mass.
What was measured:
[1] = Inhibitory activity against murine sarcoma virus induced transformation of murine C3H/3T3 embryo fibroblasts; assay type: functional, Mus musculus
Summary of the method: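 Murine C3H/3T3 embryo fibroblasts were seeded at 5 × 10⁵ cells/mL. After 24 h they were infected with 80 focus-forming units of MSV for 90–120 min at 37 °C. The medium was then replaced with fresh medium containing various compound concentrations, and transformation was examined microscopically after 6 days.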

[2] = test system: Human immunodeficiency virus 1; test: Inhibition of human immunodeficiency virus type 1 (HIV-1) induced cytopathogenicity in CEM cells; assay type: functional, organism-based; details: Human immunodeficiency virus 1, CCRF-CEM
Summary of the method: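 CEM cells (~3 × 10⁵ cells/mL) were infected with 100 CCID50 of HIV-1 (IIIB)/mL and plated with dilutions of compound. After 4 days at 37 °C, giant cell formation was assessed microscopically.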

[3] = test system: Human immunodeficiency virus 2; test: Inhibition of human immunodeficiency virus type 2 (HIV-2) induced cytopathogenicity in CEM cells; assay type: functional, organism-based; details: Human immunodeficiency virus 2, CCRF-CEM
[4] = test system: Human alphaherpesvirus 1; test: Inhibition of herpes simplex virus type 1 (HSV-1) F strain; assay type: functional, organism-based
Summary of the method: (§1)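 Confluent E6SM cell cultures were inoculated with 100 CCID50 of virus and allowed 1 h for adsorption. Residual virus was then removed, and the cells were incubated with test compound at 400, 200, 100, ... μg/mL. Viral cytopathicity was scored once it reached completion in untreated infected controls.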

[5] = test system: Human alphaherpesvirus 1; test: Inhibitory activity against herpes simplex virus type 1 (HSV-1) KOS strain; assay type: functional, organism-based; summary of the method: as §1
[6] = test system: Human alphaherpesvirus 1; test: Inhibitory activity against herpes simplex virus type 1 (HSV-1) McIntyre strain; assay type: functional, organism-based; summary of the method: as §1
[7] = Inhibitory activity against herpes simplex virus type 2 (HSV-2) 196 strain; assay type: functional; summary of the method: as §1
[8] = test system: Human alphaherpesvirus 2; test: Inhibitory activity against herpes simplex virus type 2 (HSV-2) Lyons strain; assay type: functional, organism-based; summary of the method: as §1
[9] = test system: Vaccinia virus; test: Inhibitory activity against vaccinia virus (VV); assay type: functional, organism-based; details: Orthopoxvirus vaccinia
Summary of the method: (§2)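 Confluent E6SM cell cultures were inoculated with 100 CCID50 of virus and left for 1 h adsorption, then residual virus was removed. Cultures were incubated with test compound at serial concentrations (400, 200, 100, ... μg/mL). Virus-induced cytopathicity was scored once it reached completion in untreated infected control cultures.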

[10] = test system: Cytomegalovirus; test: Inhibitory activity against cytomegalovirus (CMV) AD 169 strain; assay type: functional, organism-based; details: Human betaherpesvirus 5
Summary of the method: (§3)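 HEL cell cultures, grown to confluence, received 100 CCID50 of virus. After 1 h adsorption, the inoculum was removed and the cultures were incubated with serial concentrations of compound (400, 200, 100, ... μg/mL).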

[11] = test system: Cytomegalovirus; test: Inhibitory activity against cytomegalovirus (CMV) Davis strain; assay type: functional, organism-based; details: Human betaherpesvirus 5; summary of the method: as §3
[12] = test system: Human immunodeficiency virus 1; test: Inhibitory activity of compound against human immunodeficiency virus type 1 (HIV-1) induced cytopathogenicity in MT-4 cells; assay type: functional, organism-based; details: Human immunodeficiency virus 1, MT4
Summary of the method: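 Human MT-4 cells (~4 × 10⁵ cells/mL) were infected with 100 CCID50 of HIV-1 (IIIB)/mL and seeded into wells containing compound dilutions. After 5 days at 37 °C, viable cells were counted by trypan blue exclusion in a blood cell counting chamber.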

[13] = test system: Human immunodeficiency virus 2; test: Inhibitory activity against human immunodeficiency virus type 2 (HIV-2) induced cytopathogenicity in MT-4 cells; assay type: functional, organism-based; details: Human immunodeficiency virus 2, MT4
[14] = test system: HEL; test: Compound was evaluated for inhibitory activity against varicella zoster virus thymidine kinase (VZV TK-) 07/1 strain; NA=not active; assay type: functional, cell-based, Homo sapiens
[15] = test system: Human alphaherpesvirus 2; test: Inhibitory activity against herpes simplex virus type 2 (HSV-2) G strain; assay type: functional, organism-based; summary of the method: as §1
[16] = test system: Vaccinia virus; test: Inhibitory activity against vaccinia virus (VV).; assay type: functional, organism-based, Orthopoxvirus vaccinia; summary of the method: as §2
[17] = test system: Human alphaherpesvirus 1; test: Inhibitory activity against herpes simplex virus type 1 (HSV-1) F strain; assay type: functional, organism-based; summary of the method: as §1
[18] = test system: Human alphaherpesvirus 1; test: Inhibitory activity against herpes simplex virus type 1 (HSV-1) KOS strain.; assay type: functional, organism-based; summary of the method: as §1
[19] = test system: Human alphaherpesvirus 1; test: Iactivity against herpes simplex virus type 1 (HSV-1) McIntyre strain.; assay type: functional, organism-based; summary of the method: as §1
[20] = test system: Human alphaherpesvirus 2; test: Inhibitory activity against herpes simplex virus type 2 (HSV-2) 196 strain.; assay type: functional, organism-based; summary of the method: as §1
[21] = test system: Human alphaherpesvirus 2; test: Inhibitory activity against herpes simplex virus type 2 (HSV-2) G strain.; assay type: functional, organism-based; summary of the method: as §1
[22] = test system: E6SM; test: Inhibitory activity against herpes simplex virus type 2 (HSV-2) Lyons strain.; assay type: functional, cell-based, Homo sapiens; summary of the method: as §1
[23] = test system: Human alphaherpesvirus 1; test: Inhibitory activity against herpes simplex virus type 1 thymidine kinase (HSV-1 TK-) VMW 1837 strain.
[24] = test system: E6SM; test: Compound was evaluated for inhibitory activity against herpes simplex virus type 1 thymidine kinase (HSV-1 TK-) B2006 strain; NA=not active; assay type: functional, cell-based, Homo sapiens; summary of the method: as §1

Compound	EC50 [1] [µg/mL]	EC50 [4] [µg/mL]	EC50 [5] [µg/mL]	EC50 [6] [µg/mL]	EC50 [7] [µg/mL]	EC50 [8] [µg/mL]	EC50 [9] [µg/mL]	EC50 [10] [µg/mL]	EC50 [11] [µg/mL]	EC50 [12] [µg/mL]	EC50 [13] [µg/mL]	EC50 [15] [µg/mL]	EC50 [16]	EC50 [17]	EC50 [18]	EC50 [19]	EC50 [20]	EC50 [21]	EC50 [22]	EC50 [23]	further results
Nc1ncnc2c1ccn2CCOCP(=O)(O)O	4.1 (≈ 15.1 µM)	150 (≈ 551 µM)	200 (≈ 735 µM)	100 (≈ 367 µM)	200 (≈ 735 µM)	100 (≈ 367 µM)	150 (≈ 551 µM)	> 50	> 50	7.56 (≈ 27.8 µM)	8.27 (≈ 30.4 µM)	70 (≈ 257 µM)									EC50 [2]: 4 µg/mL (≈ 14.7 µM); EC50 [3]: 2.5 µg/mL (≈ 9.18 µM); EC50 [14]: Not Active
Nc1nccc(OCCOCP(=O)(O)O)n1	2.33 (≈ 9.35 µM)	> 200	> 200	300 (≈ 1200 µM)	> 200	300 (≈ 1200 µM)		> 100	> 100	> 100	> 100	> 200	Not Active								
CC(C)OP(=O)(COCCn1cnc2c(N)nc(Cl)nc21)OC(C)C	> 100							0.65 (≈ 1.66 µM)	0.7 (≈ 1.79 µM)	> 20			Not Active	Not Active	Not Active	Not Active	Not Active	Not Active	Not Active	Not Active	EC50 [14]: Not Active
Nc1ncc2ncn(CCOCP(=O)(O)O)c2n1	0.1 (≈ 0.366 µM)	20 (≈ 73.2 µM)	70 (≈ 256 µM)	20 (≈ 73.2 µM)	150 (≈ 549 µM)	70 (≈ 256 µM)		> 100	> 100	40.9 (≈ 150 µM)	50 (≈ 183 µM)	400 (≈ 1460 µM)	Not Active								
Nc1nc(Cl)nc2c1ncn2CCOCP(=O)(O)O	18.2 (≈ 59.2 µM)						> 40	88 (≈ 286 µM)	85 (≈ 276 µM)	> 100	> 100			Not Active	Not Active	Not Active	Not Active	Not Active	Not Active	Not Active	
CC(C)OP(=O)(COCCn1cnc2c(Cl)nc(N)nc21)OC(C)C	> 100							40 (≈ 102 µM)	10 (≈ 25.5 µM)	> 100	> 100		Not Active	Not Active	Not Active	Not Active	Not Active	Not Active	Not Active	Not Active	
Nc1cnn(CCOCP(=O)(O)O)c(=O)n1	> 100							> 100	> 100	> 100	> 100			Not Active	Not Active	Not Active	Not Active	Not Active	Not Active	Not Active	
Nc1nc(O)c2c(ncn2CCOCP(=O)(O)O)n1	96 (≈ 332 µM)	200 (≈ 692 µM)	300 (≈ 1040 µM)	150 (≈ 519 µM)	200 (≈ 692 µM)	> 400	> 400	> 50	> 50			300 (≈ 1040 µM)									EC50 [2]: > 100 µg/mL; EC50 [3]: > 100 µg/mL; EC50 [14]: Not Active
CC(C)OP(=O)(COCCn1cnc2nc(N)nc(O)c21)OC(C)C	> 200	> 200	> 200	> 200	> 200	> 200	> 200	> 50	> 50			> 200									EC50 [2]: > 100 µg/mL; EC50 [3]: > 100 µg/mL; EC50 [14]: Not Active
Nc1nccc2c1ncn2CCOCP(=O)(O)O	> 100							70 (≈ 257 µM)	400 (≈ 1470 µM)	> 200			Not Active	Not Active	Not Active	Not Active	Not Active	Not Active	Not Active	Not Active	EC50 [24]: Not Active
CSc1ncnc2c1ncn2CCOCP(=O)(O)O	> 200							> 400	> 400	> 200	> 400		Not Active	Not Active	Not Active	Not Active	Not Active	Not Active	Not Active	Not Active	EC50 [24]: Not Active
Nc1ccn(CCOCP(=O)(O)O)c(=O)c1	> 100						> 40	100 (≈ 403 µM)	> 100	> 100	> 100			Not Active	Not Active	Not Active	Not Active	Not Active	Not Active	Not Active	
Nc1ncnc2c1nc(Br)n2CCOCP(=O)(O)O	> 200							> 50	> 50	> 100	> 100		Not Active	Not Active	Not Active	Not Active	Not Active	Not Active	Not Active	Not Active	EC50 [2]: > 100 µg/mL; EC50 [3]: > 100 µg/mL; EC50 [24]: Not Active
